NPY-Y1 antag = blocks the human neuropeptide Y Y1 receptor; P25929; HEK293-CNG Y1 cells, membrane potential fluorescence; NPY at EC95, then isoproterenol; inhibition, % at 3.6 µM; actives 1% (n = 200,000);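 active = inhibition above the campaign mean inhibition of all tested compounds plus 3 SD, cut at about 20% in these data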;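 also: 0% = DMSO wells given NPY plus isoproterenol and 100% = isoproterenol alone without NPY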
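Material: HEK293 cells with Y1 receptor plus CNG channel; times: compound incubation 1 h at room temperature, readout 45 min post-stimulation; signal: fluorescence, membrane potential probe; read-out basis: fluorescence ratio normalized to % inhibition between controls; benchmarks: full-block control isoproterenol-only wells, zero-block control NPY plus isoproterenol wells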
NPY2 pot ag = potentiates or activates human NPY-Y2 receptor; P49146; activation, % at 3.6 µM; cells expressing NPY-Y2, potentiator/agonist read-out; actives 0.45% (n = 220,000); in the data active = activation above about 27%;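 also: cells stimulated with NPY near EC25 plus isoproterenol at EC100; 0% = vehicle plus submaximal agonist and 100% = vehicle plus saturating agonist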
Target sequence (P49146 whole entry, looked up): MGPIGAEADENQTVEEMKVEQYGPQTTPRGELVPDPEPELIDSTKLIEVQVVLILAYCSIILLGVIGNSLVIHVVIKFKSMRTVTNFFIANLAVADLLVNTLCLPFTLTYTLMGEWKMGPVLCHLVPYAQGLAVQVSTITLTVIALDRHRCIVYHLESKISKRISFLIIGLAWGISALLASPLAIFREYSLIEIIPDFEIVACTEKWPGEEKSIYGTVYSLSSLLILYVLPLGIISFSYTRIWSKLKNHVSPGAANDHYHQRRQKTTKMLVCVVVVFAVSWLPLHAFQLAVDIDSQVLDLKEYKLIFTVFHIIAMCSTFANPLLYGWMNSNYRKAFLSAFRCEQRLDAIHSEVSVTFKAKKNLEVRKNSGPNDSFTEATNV
INS promoter inh = TRM-6 insulin promoter activity inhibition; TRM-6 cells, insulin promoter-eGFP reporter, imaging; reporter expression induced with tamoxifen; inhibition, % at 2 µM; actives 0.9% (n = 130,000); AID 1273;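 active = inhibition above the mean plus 3 SD, with well images judged a real hit on visual review, cut at about 60% in these data, passing the limit was not always enough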
RAM network inh = inhibitors of the yeast RAM network. actives 1.8% (n = 190,000). S. cerevisiae dse1pr::URA3 reporter, 5-FOA growth OD615, 2 d; analog-sensitive cbk1-as2 kinase mutant strain. inhibition, % at 50 µM;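 active = inhibition above a set limit, 3 SD over mean compound inhibition, cut at about 8.4% in these data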;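 also: 0% = DMSO-only wells with no growth and 100% = 10 µM 1-NA-PP1 full growth; inhibition rescues growth on 5-FOA so higher OD means more RAM inhibition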
NPY1 pot ag = potentiators or agonists of human neuropeptide Y receptor Y1; NPY-Y1 expressing cells, potentiator/agonist activation; activation, % at 3.6 µM; actives 0.37% (n = 220,000); in the data active = activation above about 33%, passing the limit was not always enough;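 also: cells stimulated with NPY at EC10 then isoproterenol at EC100; 0% = low agonist plus stimulus and 100% = saturating agonist plus stimulus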
NPY-Y2 antag = NPY-Y2 (human) receptor antagonism; P49146; NPY-Y2 expressing cells, antagonist mode; inhibition, % at 2.7 µM; actives 0.99% (n = 140,000); AID 793; in the data active = inhibition above about 17%;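 also: 0% = vehicle with agonist challenge and 100% = reference antagonist with challenge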
Active calls of the source: *; / = no result shown; ! = not active in a repeat. Only some compounds are listed: those with a hit (about 3.8% of all), similar ones and a draw of the others.

SMILES	NPY-Y1 antag	NPY2 pot ag	INS promoter inh	RAM network inh	NPY1 pot ag	NPY-Y2 antag
COC(=O)CC1=NN(c2ccccc2)C(=O)/C1=C\c1ccc(OC)cc1	-2.7	-9.3	/	9.5*	9.2	-0.6
COc1ccc(CNC(=O)CN(CCC(C)C)S(=O)(=O)c2ccc3c(c2)OCCO3)cc1	7.4	-14.8	35.7	1.3	-27.2	1.2
O=C1c2ccccc2C(=O)N1CCCOCc1c[nH]c(=O)[nH]c1=O	5.2	3.3	11.5	1.0	10.5	5.5
CCN(c1ccccc1)P(=O)(Nc1ccccc1)Nc1ccccc1	/	-19.4	/	/	-9.6	/
c1ccc2[nH]c(-c3cscn3)nc2c1	5.1	4.2	66.7*	0.7	17.0	-0.3
O=C(CSc1nccn1-c1ccccc1)c1ccc(Br)cc1	4.8	-9.1	-12.2	10.7*	9.0	3.8
CCOc1ccc(C2=C(C=C(C#N)C#N)C(c3ccccc3)c3ccccc3O2)cc1 (centres undefined)	6.3	6.5	-10.3	5.6	-17.9	0.0
CCOC(=O)CSc1nnc(-c2ccc(S(=O)(=O)NCc3cccs3)cc2)o1	-17.4	88.0*	50.0	/	90.9*	3.1
c1csc(-c2csc3nc(CN4CCOCC4)nc(NCc4ccc5c(c4)OCO5)c23)c1	44.2*	-31.1	28.6	2.1	-59.2	35.8*
COC(=O)[C@@]1(Cc2ccc(F)cc2)[C@H]2c3cc(C(=O)N4CCCC4)n(CCc4ccccn4)c3C[C@H]2CN1C(=O)c1ccccc1	5.3	1.2	-30.0	-0.7	7.8	7.9
Cc1ccc(S(=O)(=O)N(C)C)cc1NC(=O)COC(=O)/C=C/c1cnc2ccccc2n1	10.7	12.3	-22.2	8.9*	-6.9	/
Cc1ccc(S(=O)(=O)N(C)C)cc1NC(=O)COC(=O)/C=C/c1ccc2c(c1)OCO2	12.3	-20.6	-25.7	9.3*	-17.8	/
COC(=O)/C(C#N)=C1/C=Cc2ccccc2N1C	13.0	-3.8	81.2*	2.0	-10.2	4.1
Cc1ccc(C(=O)NC(=S)Nc2ccc3c(c2)OCCO3)c(C)c1	21.7*	-22.8	-36.7	2.1	-17.2	8.2
OC(CNCCc1ccccc1)COc1ccc(OCC(O)CNCCc2ccccc2)cc1 (centres undefined)	/	0.7	/	/	-6.2	/
COC(=O)C1=C(C)NC2=C(C(=O)CCC2)C1c1cccs1 (centres undefined)	1.0	-1.5	61.3	-0.6	13.0	0.0
CCOc1ccc(-n2c(-c3ccccc3)c[n+]3c2CCC3)cc1	-2.1	-2.7	/	0.8	-5.7	/
CN(C)CCOC(c1ccccc1)c1ccccc1	0.9	101.3*!	14.3	/	107.5*!	2.5
CCc1nc2ccc(F)cc2c(C(=O)NC2CCCCC2C)c1C (centres undefined)	35.3*	-53.4	20.4	1.4	-81.9	28.7*
C=CCN(C(=O)C1=NN(C2CCS(=O)(=O)C2)C(=O)CC1)c1nc(-c2ccc([N+](=O)[O-])cc2)cs1 (centres undefined)	0.3	4.5	/	5.8	16.9	/
Cn1ncc(Cl)c1C(=O)Nc1cccnc1	-2.0	-4.3	-50.0	0.4	42.7*	4.8
CC1=CC(C)(C)N(C(=O)CCl)c2cc(C)ccc21	-0.1	2.4	/	0.4	7.7	/
Cc1ccc(-c2csc(C(C#N)=C3CCCC3)n2)cc1	5.2	7.2	75.0*	5.2	5.7	0.1
O=C(Nc1ccc(Cl)c(S(=O)(=O)N2CCOCC2)c1)c1ccc(OCC2CCCO2)cc1 (centres undefined)	14.8	23.2	/	2.8	-3.7	/
COC(=O)CNC(c1ccccc1)c1cc(Br)ccc1NC(C)=O (centres undefined)	20.1*	-7.6	/	0.8	-15.2	/
SMILES	NPY-Y1 antag	NPY2 pot ag	INS promoter inh	RAM network inh	NPY1 pot ag	NPY-Y2 antag
CCOc1ccccc1OCc1nn2c(COc3ccccc3)nnc2s1	11.9	-14.6	-20.5	5.6	-30.3	10.9
COc1ccc(NC(=O)c2cc3c(Cl)nc4ccccc4c3s2)cc1OC	1.4	-1.8	/	5.3	2.8	1.7
Cc1cc(C)cc(-n2nc(C)cc2N)c1	-1.1	9.9	72.2*	0.1	5.8	2.1
COC(=O)CN1C(=S)N(c2ccc(F)cc2)C(=O)C1CC(=O)Nc1ccc(F)cc1 (centres undefined)	/	25.9	/	/	10.9	/
O=C(c1cccc(F)c1)N1CCN(C(=O)c2cc(-c3ccc(Cl)cc3Cl)on2)CC1	0.9	2.4	37.5	1.8	-52.0	3.2
CC(C)(C)N(NC(=O)Nc1ccccc1)C(=O)c1ccccc1	-1.3	-7.0	-48.1	0.9	2.7	0.7
